Test: Pharmacokinetics of CK and its metabolite 20
Type: in vivo, healthy Chinese volunteers
In short: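 Healthy adults given one oral tablet dose fasting (overnight, or 10 h in a crossover food-effect arm); 30 subjects from the 100/200/400 mg groups were pooled with 24 from 200 mg fasting periods. Plasma was stored at −70°C, extracted with MTBE plus internal standards and assayed by LC-MS/MS. Cmax was observed and AUClast calculated by linear trapezoid, each divided by dose. The metabolite/parent ratio was also calculated. Genotyping used Sequenom MassARRAY, and log-transformed values were compared by one-way ANOVA.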

[1] = ABCC4 rs1151471 CC, n = 2, mean (SD)
[2] = ABCC4 rs2274406 TT (first line), mean (SD)
[3] = ABCC4 rs2274406 TT (third line), mean (SD)
[4] = ABCG2 rs2054576 AA (first line), mean (SD)
[5] = ABCG2 rs2054576 AA (third line), mean (SD)

SMILES: CC(C)=CCC[C@](C)(O[C@@H]1O[C@H](CO)[C@@H](O)[C@H](O)[C@H]1O)[C@H]1CC[C@]2(C)[C@@H]1[C@H](O)C[C@@H]1[C@@]3(C)CC[C@H](O)C(C)(C)[C@@H]3CC[C@]12C [Ginsenoside compound K, 20-O-beta-D-glucopyranosyl-20(S)-protopanaxadiol]
- dose-normalized exposure among the groups (100, 200, 400 mg single-dose groups and food-effect trial, fasting): not significantly different
- CK AUClast/D (ABCB1 rs1045642 AA, mean (SD)): 28.81 (11.93)
- CK Cmax/D (ABCB1 rs1045642 AA, mean (SD)): 4.03 (1.47)
- CK AUClast/D (ABCB1 rs1045642 AG, mean (SD)): 27.71 (15.58)
- CK Cmax/D (ABCB1 rs1045642 AG, mean (SD)): 3.50 (1.91)
- CK AUClast/D (ABCB1 rs1045642 GG, mean (SD)): 31.19 (22.91)
- CK Cmax/D (ABCB1 rs1045642 GG, mean (SD)): 4.13 (2.82)
- CK AUClast/D (ABCB1 rs1128503 AA, mean (SD)): 28.07 (15.30)
- CK Cmax/D (ABCB1 rs1128503 AA, mean (SD)): 3.67 (1.80)
- CK AUClast/D (ABCB1 rs1128503 AG, mean (SD)): 28.43 (20.03)
- CK Cmax/D (ABCB1 rs1128503 AG, mean (SD)): 3.66 (2.34)
- CK AUClast/D (ABCB1 rs1128503 GG, mean (SD)): 33.81 (17.43)
- CK Cmax/D (ABCB1 rs1128503 GG, mean (SD)): 4.67 (3.44)
- CK AUClast/D (ABCB1 rs2032582 AA, mean (SD)): 26.68 (12.71)
- CK Cmax/D (ABCB1 rs2032582 AA, mean (SD)): 3.81 (2.02)
- CK AUClast/D (ABCB1 rs2032582 CA, mean (SD)): 27.47 (15.11)
- CK Cmax/D (ABCB1 rs2032582 CA, mean (SD)): 3.46 (1.72)
- CK AUClast/D (ABCB1 rs2032582 CC, mean (SD)): 33.69 (25.60)
- CK Cmax/D (ABCB1 rs2032582 CC, mean (SD)): 4.42 (3.14)
- CK AUClast/D (ABCC2 rs717620 CC, mean (SD)): 31.60 (19.89)
- CK Cmax/D (ABCC2 rs717620 CC, mean (SD)): 3.98 (2.30)
- CK AUClast/D (ABCC2 rs717620 CT, mean (SD)): 25.18 (13.50)
- CK Cmax/D (ABCC2 rs717620 CT, mean (SD)): 3.48 (2.01)
- CK AUClast/D (ABCC2 rs2273697 GA, mean (SD)): 35.66 (26.59)
- CK Cmax/D (ABCC2 rs2273697 GA, mean (SD)): 4.74 (3.23)
- CK AUClast/D (ABCC2 rs2273697 GG, mean (SD)): 25.98 (12.06)
- CK Cmax/D (ABCC2 rs2273697 GG, mean (SD)): 3.35 (1.44)
- CK AUClast/D (ABCC2 rs2756109 GG, mean (SD)): 27.59 (12.16)
- CK AUClast/D (ABCC2 rs3740066 CC, mean (SD)): 32.09 (20.46)
- CK Cmax/D (ABCC2 rs3740066 CC, mean (SD)): 4.02 (2.37)
- CK Cmax/D (ABCC2 rs3740066 CT, mean (SD)): 3.3 (1.87)
- CK AUClast/D (ABCC2 rs3740066 TT, n = 1): 55.95 (—)
- CK Cmax/D (ABCC2 rs3740066 TT, n = 1): 6.24 (—)
- CK AUClast/D (ABCC3 rs4148416 CC, mean (SD)): 29.20 (18.77)
- CK Cmax/D (ABCC3 rs4148416 CC, mean (SD)): 3.72 (2.07)
- CK AUClast/D (ABCC3 rs4148416 CT, mean (SD)): 27.15 (14.29)
- CK Cmax/D (ABCC3 rs4148416 CT, mean (SD)): 3.78 (2.53)
- CK AUClast/D (ABCC3 rs4793665 CT, mean (SD)): 29.14 (12.55)
- CK Cmax/D (ABCC3 rs4793665 CT, mean (SD)): 4.04 (2.17)
- CK AUClast/D (ABCC3 rs4793665 TT, mean (SD)): 28.53 (18.94)
- CK Cmax/D (ABCC3 rs4793665 TT, mean (SD)): 3.65 (2.19)
- CK AUClast/D (ABCC3 rs12051822 GA, mean (SD)): 23.66 (11.90)
- CK Cmax/D (ABCC3 rs12051822 GA, mean (SD)): 3.09 (1.13)
- CK AUClast/D (ABCC3 rs12051822 GG, mean (SD)): 30.37 (18.95)
- CK Cmax/D (ABCC3 rs12051822 GG, mean (SD)): 3.96 (2.39)
- CK AUClast/D [1]: 13.68 (2.21)
- CK Cmax/D [1]: 2.08 (0.39)
- CK AUClast/D (ABCC4 rs1151471 TC, mean (SD)): 24.64 (13.71)
- CK Cmax/D (ABCC4 rs1151471 TC, mean (SD)): 3.32 (2.06)
- CK AUClast/D (ABCC4 rs1151471 TT, mean (SD)): 32.65 (19.80)
- CK Cmax/D (ABCC4 rs1151471 TT, mean (SD)): 4.16 (2.32)
- CK AUClast/D (ABCC4 rs1189437 GG, n = 1): 12.12 (−)
- CK Cmax/D (ABCC4 rs1189437 GG, n = 1): 1.80 (−)
- CK AUClast/D (ABCC4 rs1189437 GT, mean (SD)): 20.77 (9.40)
- CK Cmax/D (ABCC4 rs1189437 GT, mean (SD)): 2.74 (1.29)
- CK AUClast/D (ABCC4 rs1189437 TT, mean (SD)): 31.84 (19.14)
- CK Cmax/D (ABCC4 rs1189437 TT, mean (SD)): 4.06 (2.19)
- CK AUClast/D (ABCC4 rs1751034 TC, mean (SD)): 18.58 (7.25)
- CK Cmax/D (ABCC4 rs1751034 TC, mean (SD)): 2.45 (0.95)
- CK AUClast/D (ABCC4 rs1751034 TT, mean (SD)): 32.53 (18.96)
- CK Cmax/D (ABCC4 rs1751034 TT, mean (SD)): 4.23 (2.32)
- CK AUClast/D (ABCC4 rs2274406 CT, mean (SD)): 28.24 (19.96)
- CK Cmax/D (ABCC4 rs2274406 CT, mean (SD)): 3.68 (2.42)
- CK AUClast/D [2]: 33.40 (14.80)
- CK Cmax/D [2]: 4.70 (2.25)
- CK AUClast/D [3]: 26.57 (13.77)
- CK Cmax/D [3]: 3.25 (1.32)
- CK AUClast/D (ABCC4 rs2274407 CA, mean (SD)): 28.22 (13.76)
- CK Cmax/D (ABCC4 rs2274407 CA, mean (SD)): 3.43 (1.35)
- CK AUClast/D (ABCC4 rs2274407 CC, mean (SD)): 28.81 (18.82)
- CK Cmax/D (ABCC4 rs2274407 CC, mean (SD)): 3.84 (2.38)
- CK AUClast/D (ABCC4 rs4148546 AA, mean (SD)): 26.51 (15.61)
- CK Cmax/D (ABCC4 rs4148546 AA, mean (SD)): 3.43 (1.93)
- CK Cmax/D (ABCC4 rs4148546 GA, mean (SD)): 3.49 (1.91)
- CK AUClast/D (ABCC4 rs4148546 GG, mean (SD)): 39.82 (26.88)
- CK Cmax/D (ABCC4 rs4148546 GG, mean (SD)): 4.87 (2.88)
- CK AUClast/D (ABCC4 rs11568658 CC, mean (SD)): 28.31 (19.56)
- CK AUClast/D [4]: 25.61 (12.77)
- CK Cmax/D [4]: 3.31 (1.53)
- CK AUClast/D [5]: 25.70 (13.01)
- CK Cmax/D [5]: 3.29 (1.35)
- CK AUClast/D (ABCG2 rs2054576 GA, mean (SD)): 32.78 (22.38)
- CK Cmax/D (ABCG2 rs2054576 GA, mean (SD)): 4.31 (2.78)
- CK AUClast/D (ABCG2 rs2231142 GG, mean (SD)): 27.45 (13.31)
- CK Cmax/D (ABCG2 rs2231142 GG, mean (SD)): 3.51 (1.56)
- CK AUClast/D (ABCG2 rs2231142 GT, mean (SD)): 31.50 (23.56)
- CK Cmax/D (ABCG2 rs2231142 GT, mean (SD)): 3.89 (2.60)
- CK AUClast/D (ABCG2 rs2231142 TT, mean (SD)): 25.70 (13.01)
- CK Cmax/D (ABCG2 rs2231142 TT, mean (SD)): 3.29 (1.35)
- CK AUClast/D (ABCG2 rs2231148 AA, mean (SD)): 35.54 (21.89)
- CK Cmax/D (ABCG2 rs2231148 AA, mean (SD)): 4.43 (2.92)
- CK AUClast/D (ABCG2 rs2231148 AT, mean (SD)): 39.28 (26.36)
- CK Cmax/D (ABCG2 rs2231148 AT, mean (SD)): 4.87 (3.24)
- CK AUClast/D (ABCG2 rs2231148 TT, mean (SD)): 23.05 (8.91)
- CK Cmax/D (ABCG2 rs2231148 TT, mean (SD)): 3.09 (1.18)
- CK AUClast/D (ABCG2 rs2725248 AA, mean (SD)): 26.94 (18.76)
- CK Cmax/D (ABCG2 rs2725248 AA, mean (SD)): 3.68 (2.42)
- CK AUClast/D (ABCG2 rs2725248 CA, mean (SD)): 31.91 (15.94)
- CK Cmax/D (ABCG2 rs2725248 CA, mean (SD)): 3.96 (1.89)
- CK AUClast/D (ABCG2 rs2725248 CC, mean (SD)): 40.01 (16.71)

Reference: article PMC6606825 (Journal of Ginseng Research, 2018)
